Assays:
[1] = Inhibition of amyloid beta (1-42) aggregation at 10 uM by thioflavin T based fluorometric assay
Method in brief: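 Aβ1-42 self-induced aggregation, read by thioflavin T fluorescence, with Aβ1-42 to inhibitor ratio 5/1. Reported as % inhibition. Mean of two independent experiments, each in duplicate. Controls added compound to already-aggregated Aβ after ThT dilution to exclude ThT displacement.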

Cholinesterase = Cholinesterase (Homo sapiens, UniProt P06276); assay: Inhibition of human serum BuChE
Method in brief: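 BuChE purified from human serum; activity read by Ellman's method. IC50 is the inhibitor concentration that cuts enzyme activity by 50%, taken as the mean of two independent measurements each run in duplicate.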

[2] = Neurotoxicity in human SH-SY5Y cells assessed as decrease in cell viability by MTT assay; format: toxicity, cell-based
Method in brief: (§1)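 SH-SY5Y human neuronal-like cells treated with compound alone for 24 h, with viability read by colorimetric MTT assay. IC50 is the concentration giving 50% inhibition of neuronal viability. Range tested 1–50 µM.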

SH-SY5Y [3] = assay: Neuroprotective activity in human SH-SY5Y cells assessed as inhibition of amyloid beta(1-42)-induced neurotoxicity at 1 uM incubated for 3 hrs by MTT assay; format: functional; design: scale not given: the % may be the effect or the level left
Method in brief: (§2)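 Human neuronal-like SH-SY5Y cells exposed for 3 h to Aβ1–42 pre-aggregated to oligomers, with compound present. Viability read by MTT colorimetric assay. Result expressed as % inhibition of oligomer-induced neurotoxicity, mean ± SD of at least two independent experiments.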

Acetylcholinesterase = Acetylcholinesterase (Homo sapiens, UniProt P22303); assay: Inhibition of human serum AChE
SH-SY5Y [4] = assay: Neurotoxicity in human SH-SY5Y cells assessed as cell viability at 0.1 to 1 uM by MTT assay; format: toxicity, cell-based
SH-SY5Y [5] = assay: Neurotoxicity in human SH-SY5Y cells assessed as decrease in cell viability at 1 to 50 uM by MTT assay; format: toxicity, cell-based; method in brief: as §1
SH-SY5Y [6] = assay: Neurotoxicity in human SH-SY5Y cells assessed as cell viability at 0.1 to 10 uM by MTT assay; format: toxicity, cell-based
SH-SY5Y [7] = assay: Neuroprotective activity in human SH-SY5Y cells assessed as inhibition of amyloid beta(1-42)-induced neurotoxicity at 10 uM incubated for 3 hrs by MTT assay; format: functional; design: scale not given: the % may be the effect or the level left; method in brief: as §2

Chain of Cholinesterase (P06276 whole entry): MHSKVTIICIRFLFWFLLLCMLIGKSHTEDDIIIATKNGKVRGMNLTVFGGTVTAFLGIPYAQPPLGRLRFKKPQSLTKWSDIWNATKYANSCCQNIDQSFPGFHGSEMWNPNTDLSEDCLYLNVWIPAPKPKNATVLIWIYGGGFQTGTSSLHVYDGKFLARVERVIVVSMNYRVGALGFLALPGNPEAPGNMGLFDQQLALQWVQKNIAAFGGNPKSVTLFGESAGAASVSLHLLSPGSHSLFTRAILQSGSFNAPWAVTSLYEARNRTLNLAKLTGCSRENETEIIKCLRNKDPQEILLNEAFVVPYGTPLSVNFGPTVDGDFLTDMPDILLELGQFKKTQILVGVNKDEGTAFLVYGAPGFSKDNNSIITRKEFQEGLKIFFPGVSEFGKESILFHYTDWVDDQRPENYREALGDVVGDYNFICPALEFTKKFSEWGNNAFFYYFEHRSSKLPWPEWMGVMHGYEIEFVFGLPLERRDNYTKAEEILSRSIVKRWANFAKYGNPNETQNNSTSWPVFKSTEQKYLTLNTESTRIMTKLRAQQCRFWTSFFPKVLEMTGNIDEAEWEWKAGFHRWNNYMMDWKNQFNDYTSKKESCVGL
Chain of Acetylcholinesterase (P22303 whole entry): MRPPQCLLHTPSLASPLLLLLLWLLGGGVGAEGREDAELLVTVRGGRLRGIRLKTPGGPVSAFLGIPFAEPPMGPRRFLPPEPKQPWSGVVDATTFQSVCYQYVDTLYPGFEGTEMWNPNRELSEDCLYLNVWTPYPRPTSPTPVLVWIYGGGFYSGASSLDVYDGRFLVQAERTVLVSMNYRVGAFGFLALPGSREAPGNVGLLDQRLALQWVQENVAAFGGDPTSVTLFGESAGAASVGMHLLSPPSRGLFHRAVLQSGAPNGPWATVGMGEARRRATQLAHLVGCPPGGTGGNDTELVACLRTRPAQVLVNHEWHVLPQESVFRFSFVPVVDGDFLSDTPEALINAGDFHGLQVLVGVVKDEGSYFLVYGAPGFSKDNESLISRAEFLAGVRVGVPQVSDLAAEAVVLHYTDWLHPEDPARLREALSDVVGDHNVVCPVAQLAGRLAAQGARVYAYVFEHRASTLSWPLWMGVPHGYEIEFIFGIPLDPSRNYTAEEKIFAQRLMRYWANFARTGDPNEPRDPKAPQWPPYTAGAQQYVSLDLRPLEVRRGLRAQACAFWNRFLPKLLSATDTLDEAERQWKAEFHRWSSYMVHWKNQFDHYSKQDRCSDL

SMILES	inhibition [1] [%]	IC50 (Cholinesterase) [µM]	IC50 [2] [µM]	Activity (SH-SY5Y [3]) [%]	IC50 (Acetylcholinesterase) [µM]	Activity (SH-SY5Y [4])	Activity (SH-SY5Y [5])	Activity (SH-SY5Y [6])	Activity (SH-SY5Y [7]) [%]
COc1cc(/C=C/C(=O)CC(=O)/C=C/c2ccc(O)c(OC)c2)ccc1O	34.4								
O=C1C=C(NCCCNCc2cc3ccccc3o2)C(=O)C=C1NCCCNCc1cc2ccccc2o1	27.2	2.6	14.8	25	21.8	Non-toxic			
O=C1C=C(NCCCCCCNCc2nc3ccccc3s2)C(=O)C=C1NCCCCCCNCc1nc2ccccc2s1	18.5	> 10			22				
COc1cc(CNCCCNC2=CC(=O)C(NCCCNCc3ccc(O)c(OC)c3)=CC2=O)ccc1O	22	8.24		25	0.198		Non-toxic	Non-toxic	
O=C1C=C(NCCCNCc2ccc(-c3nc4ccccc4s3)cc2)C(=O)C=C1NCCCNCc1ccc(-c2nc3ccccc3s2)cc1	41.4	35.3			31.4				
COc1cc(CNCCCCCCNC2=CC(=O)C(NCCCCCCNCc3ccc(O)c(OC)c3)=CC2=O)ccc1O	50.4	1.6			0.102				
O=C1C=C(NCCCCCCNCc2ccc(-c3nc4ccccc4s3)cc2)C(=O)C=C1NCCCCCCNCc1ccc(-c2nc3ccccc3s2)cc1	25.7	27.3			0.305				
CCN(CCCCCCNC1=CC(=O)C(NCCCCCCN(CC)Cc2ccccc2OC)=CC1=O)Cc1ccccc1OC [MEMOQUIN]			19.4	70		Non-toxic			80
O=C1C=C(NCCCCCCNCc2cc3ccccc3o2)C(=O)C=C1NCCCCCCNCc1cc2ccccc2o1	18.4	84.2			> 10				
O=C1C=C(NCCCNCc2nc3ccccc3s2)C(=O)C=C1NCCCNCc1nc2ccccc2s1	16.2	> 10		25	> 10	Non-toxic	Non-toxic		

— ChEMBL document CHEMBL1770071, “Multitargeted drugs discovery: balancing anti-amyloid and anticholinesterase capacity in a single chemical entity” (Bioorg Med Chem Lett, 2011)
